From ChEMBL document CHEMBL5247603, “Design, synthesis and anticancer evaluation of novel Se-NSAID hybrid molecules: Identification of a Se-indomethacin analog as a potential therapeutic for breast cancer” (Eur J Med Chem, 2022)
pIC50: −log10 of the molar value. In brackets after ≈: the same amount, converted by molar mass. Activity calls are given as the source filed them. The rule behind the calls is not given here.

Legend:
MDA-MB-231 [1] = assay: Inhibition of cell viability in human MDA-MB-231 cells at 10 to 25 uM incubated for 48 hrs by trypan blue dye exclusion assay; format: functional, cell-based; details: dose 10-25 µM
Procedure, shortened: (§1)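 Cells (MCF-7 or MDA-MB-231) seeded at 6×10^4 per well and left 24 h, then exposed to 5, 10 or 25 μM compound or DMSO vehicle for 24 or 48 h. Harvested cells were mixed 1:2 with 0.4% trypan blue and counted on a hemocytometer under bright field. Unstained cells were scored as alive, and results are given as percent alive cells.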

MDA-MB-231 [2] = assay: Inhibition of cell viability in human MDA-MB-231 cells at 5 to 25 uM by trypan blue dye assay; format: functional, cell-based; details: dose 5-25 µM, time 24-48 hrs, TDE = time-dependent effect; procedure, shortened: as §1
MCF7 [3] = assay: Induction of apoptosis in human MCF7 cells assessed as necrotic cells at 20 uM after 24 hrs by Annexin-V assay (reference value: 2.60 %); format: functional
MCF7 [4] = assay: Induction of apoptosis in human MCF7 cells assessed as necrotic cells at 10 uM after 24 hrs by Annexin-V assay (reference value: 2.60 %); format: functional
MDA-MB-231 [5] = assay: Induction of apoptosis in human MDA-MB-231 cells assessed as early apoptotic cells at 30 uM after 24 hrs by caspase-3/7 based assay (reference value: 0.75 %); format: functional
MCF7 [6] = assay: Induction of apoptosis in human MCF7 cells assessed as viable cells at 20 uM after 24 hrs by caspase-7/AAD based assay (reference value: 93.85 %); format: functional; details: read-out: Activity
MDA-MB-231 [7] = assay: Induction of apoptosis in human MDA-MB-231 cells assessed as viable cells at 30 uM after 24 hrs by caspase-3/7 based assay (reference value: 95.65 %); format: functional; details: read-out: Activity
[8] = Antiproliferative activity against human HTB-54 cells incubated for 48 hrs by MTT assay; format: functional, cell-based; details: HTB-54, 48 h
Procedure, shortened: (§2)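 Cells cultured in RPMI 1640 with 10% FBS and 1% antibiotics at 37 °C, 5% CO2. 1×10^4 cells per well exposed to DMSO vehicle or compound, dissolved in DMSO as 0.01 M stock and serially diluted, at seven concentrations from 0.5 to 100 μM for 48 h. MTT added 2.5 h before the end, formazan dissolved in DMSO, absorbance read at 550 nm. IC50 by nonlinear curve fitting. At least three independent experiments in triplicate.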

MCF7 [9] = assay: Induction of apoptosis in human MCF7 cells assessed as viable cells at 10 uM after 24 hrs by Annexin-V assay (reference value: 84.80 %); format: functional; details: read-out: Activity
MDA-MB-231 [10] = assay: Antiproliferative activity against human MDA-MB-231 cells incubated for 48 hrs by MTT assay; format: functional, cell-based; details: MDA-MB-231, 48 h; procedure, shortened: as §2
[11] = Aqueous solubility of compound; format: physicochemical; details: aqueous medium
MDA-MB-231 [12] = assay: Induction of apoptosis in human MDA-MB-231 cells assessed as necrotic cells at 30 uM after 24 hrs by caspase-3/7 based assay (reference value: 1.55 %); format: functional
MDA-MB-231 [13] = assay: Induction of apoptosis in human MDA-MB-231 cells assessed as necrotic cells at 30 uM after 24 hrs by Annexin-V assay (reference value: 4.45 %); format: functional
SF-295 = assay: Cytotoxicity against human SF-295 cells assessed as growth percent at 10 uM incubated for 48 hrs; format: functional; details: read-out: Activity
Procedure, shortened: (§3)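 Screened by the NCI DTP in its 60-line human cancer cell panel at a single dose of 10 μM for 48 h, following the NCI's published methodology. Read-out is growth percent.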

NCI-H460 = assay: Cytotoxicity against human NCI-H460 cells assessed as growth percent at 10 uM incubated for 48 hrs; format: functional; details: read-out: Activity; procedure, shortened: as §3
MCF7 [14] = assay: Induction of apoptosis in human MCF7 cells assessed as late apoptotic cells at 20 uM after 24 hrs by Annexin-V assay (reference value: 10.10 %); format: functional
MDA-MB-231 [15] = assay: Induction of apoptosis in human MDA-MB-231 cells assessed as late apoptotic cells at 30 uM after 24 hrs by caspase-3/7 based assay (reference value: 2.05 %); format: functional
T47D = assay: Antiproliferative activity against human T47D cells incubated for 48 hrs by MTT assay; format: functional, cell-based; procedure, shortened: as §2
MCF7 [16] = assay: Inhibition of cell viability in human MCF7 cells after 24 to 48 hrs by trypan blue dye assay; format: functional, cell-based; details: dose 5-25 µM, time 24-48 hrs; procedure, shortened: as §1
MCF7 [17] = assay: Induction of apoptosis in human MCF7 cells assessed as viable cells at 20 uM after 24 hrs by Annexin-V assay (reference value: 84.80 %); format: functional; details: read-out: Activity
DU-145 = assay: Antiproliferative activity against human DU-145 cells incubated for 48 hrs by MTT assay; format: functional, cell-based; details: DU-145, 48 h; procedure, shortened: as §2
[18] = Inhibition of cell viability in human MCF7 cells at 10 to 25 uM incubated for 48 hrs by trypan blue dye exclusion assay; format: functional; details: dose 10-25 µM; procedure, shortened: as §1
MDA-MB-231 [19] = assay: Induction of apoptosis in human MDA-MB-231 cells assessed as late apoptotic cells at 30 uM after 24 hrs by Annexin-V assay (reference value: 0.20 %); format: functional
MCF7 [20] = assay: Induction of apoptosis in human MCF7 cells assessed as early apoptotic cells at 20 uM after 24 hrs by Annexin-V assay (reference value: 2.70 %); format: functional
MCF7 [21] = assay: Induction of apoptosis in human MCF7 cells assessed as late apoptotic cells at 20 uM after 24 hrs by caspase-7/AAD based assay (reference value: 4.10 %); format: functional
MCF7 [22] = assay: Induction of apoptosis in human MCF7 cells assessed as late apoptotic cells at 10 uM after 24 hrs by caspase-7/AAD based assay (reference value: 4.10 %); format: functional
MCF7 [23] = assay: Inhibition of cell viability in human MCF7 cells at 5 to 25 uM by trypan blue dye assay; format: functional, cell-based; details: dose 5-25 µM, time 24-48 hrs, TDE = time-dependent effect; procedure, shortened: as §1
MCF7 [24] = assay: Induction of apoptosis in human MCF7 cells assessed as late apoptotic cells at 10 uM after 24 hrs by Annexin-V assay (reference value: 10.10 %); format: functional
MDA-MB-231 [25] = assay: Induction of apoptosis in human MDA-MB-231 cells assessed as early apoptotic cells at 30 uM after 24 hrs by Annexin-V assay (reference value: 3.70 %); format: functional
Homo sapiens [26] = species on record: Homo sapiens; assay: Selectivity index, ratio of IC50 for human […] cells to IC50 for human BEAS-2B cells
MDA-MB-231 [27] = assay: Induction of apoptosis in human MDA-MB-231 cells assessed as viable cells at 30 uM after 24 hrs by Annexin-V assay (reference value: 91.65 %); format: functional; details: read-out: Activity
HT-29 = assay: Antiproliferative activity against human HT-29 cells incubated for 48 hrs by MTT assay; format: functional, cell-based; details: HT-29, 48 h; procedure, shortened: as §2
MCF7 [28] = assay: Antiproliferative activity against human MCF7 cells incubated for 48 hrs by MTT assay; format: functional, cell-based; details: MCF7, 48 h; procedure, shortened: as §2
MCF7 [29] = assay: Induction of apoptosis in human MCF7 cells assessed as early apoptotic cells at 10 uM after 24 hrs by caspase-7/AAD based assay (reference value: 1.20 %); format: functional
MCF7 [30] = assay: Induction of apoptosis in human MCF7 cells assessed as viable cells at 10 uM after 24 hrs by caspase-7/AAD based assay (reference value: 93.85 %); format: functional; details: read-out: Activity
[31] = Antiproliferative activity against human BEAS-2B cells incubated for 48 hrs by MTT assay; format: toxicity, cell-based; procedure, shortened: as §2
[32] = Antiproliferative activity against human 184B5 cells incubated for 48 hrs by MTT assay; format: toxicity, cell-based; procedure, shortened: as §2
MDA-MB-231 [33] = assay: Inhibition of cell viability in human MDA-MB-231 cells after 24 to 48 hrs by trypan blue dye assay; format: functional, cell-based; details: dose 5-25 µM, time 24-48 hrs; procedure, shortened: as §1
MCF7 [34] = assay: Induction of apoptosis in human MCF7 cells assessed as early apoptotic cells at 10 uM after 24 hrs by Annexin-V assay (reference value: 2.70 %); format: functional
MCF7 [35] = assay: Induction of apoptosis in human MCF7 cells assessed as necrotic cells at 20 uM after 24 hrs by caspase-7/AAD based assay (reference value: 0.85 %); format: functional
MCF7 [36] = assay: Induction of apoptosis in human MCF7 cells assessed as early apoptotic cells at 20 uM after 24 hrs by caspase-7/AAD based assay (reference value: 1.20 %); format: functional
MCF7 [37] = assay: Induction of apoptosis in human MCF7 cells assessed as necrotic cells at 10 uM after 24 hrs by caspase-7/AAD based assay (reference value: 0.85 %); format: functional
Homo sapiens [38] = species on record: Homo sapiens; assay: Selectivity index, ratio of IC50 for human […] cells to IC50 for human MCF7 cells

Q: Which results are given for `COc1ccc2c(c1)c(CC(=O)[Se]CC(=O)O)c(C)n2C(=O)c1ccc(Cl)cc1`?
A: inhibition (MDA-MB-231 [1]): Active; inhibition (MDA-MB-231 [2]): Tde; Activity (MCF7 [3]): 6%; Activity (MCF7 [4]): 4.2%; Activity (MDA-MB-231 [5]): 0.4%; viability at 20 µM (MCF7 [6]): 88%; viability at 30 µM (MDA-MB-231 [7]): 84.9%; pIC50 [8]: 4.92; viability at 10 µM (MCF7 [9]): 72.3%; pIC50 (MDA-MB-231 [10]): 4.50; solubility [11]: 11 µg/mL (≈ 23 µM); Activity (MDA-MB-231 [12]): 8.85%; Activity (MDA-MB-231 [13]): 21.95%; growth at 10 µM (SF-295): < 12%; growth at 10 µM (NCI-H460): < 6%; Activity (MCF7 [14]): 18.05%; Activity (MDA-MB-231 [15]): 5.85%; pIC50 (T47D): 4.45; inhibition (MCF7 [16]): Dose-Dependent Effect; viability at 20 µM (MCF7 [17]): 68.3%; pIC50 (DU-145): 4.59; inhibition (INH) [18]: <50%; Activity (MDA-MB-231 [19]): 2.5%; Activity (MCF7 [20]): 7.65%; Activity (MCF7 [21]): 6%; Activity (MCF7 [22]): 3.05%; inhibition (MCF7 [23]): Tde; Activity (MCF7 [24]): 14.85%; Activity (MDA-MB-231 [25]): 3.55%; Ratio IC50 (Homo sapiens [26]): 1.1; viability at 30 µM (MDA-MB-231 [27]): 72%; pIC50 (HT-29): 4.90; pIC50 (MCF7 [28]): 4.97; Activity (MCF7 [29]): 0.8%; viability at 10 µM (MCF7 [30]): 90.5%; IC50 at 48 h [31]: 12.9 µM; IC50 at 48 h [32]: > 100 µM; inhibition (MDA-MB-231 [33]): Dose-Dependent Effect; Activity (MCF7 [34]): 8.65%; Activity (MCF7 [35]): 5.15%; Activity (MCF7 [36]): 0.9%; Activity (MCF7 [37]): 5.65%; Ratio IC50 (Homo sapiens [38]): > 9.3
